# Screening results (PubChem BioAssay)
# Diaph act CS – activates diaphorase or chemically reduces, flagging diaphorase assay artifacts. Diaphorase/resazurin coupled assay, resorufin fluorescence, 16 min; hits give high values; 1 = vehicle wells, 0 = NADH-free wells. activation factor at 20 µM. actives 0.005% (n = 190,000). AID 1229;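 active = diaphorase activity raised at least twofold by the compound at 20 µM; inactive = activation factor below 2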
#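 Material: purified diaphorase enzyme from Clostridium kluyveri; Also added: 0.114 mM NADH and 0.1 mM resazurin, final amounts; Doses: single compound dose of 20 µM, 1% DMSO final; Times: 16 min enzyme reaction, ambient temperature; Detection: resorufin fluorescence, excitation 544 nm, emission 590 nm; Measure: increased resorufin signal from activators or reducing compounds.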
# Diaphorase inh – counter-screen for diaphorase-based assays: diaphorase inhibitors and chemical oxidizers | diaphorase resazurin-to-resorufin fluorescence, NADH, 16 min; bacterial (C. kluyveri) enzyme, not human | inhibition, % at 20 µM | actives 0.69% (n = 190,000) | AID 1217;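 active = primary screen inhibition at 20 µM above a set limit, cut at about 50% in these data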;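 note: plate controls were DMSO with full reaction for no effect and wells lacking NADH for full effect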
#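 Assay system: diaphorase enzyme from Clostridium kluyveri; Input: enzyme working solution with 0.14 U/mL diaphorase; Timing: 16 min at room temperature; Technique: resorufin fluorescence, excitation 544 nm, emission 590 nm; Benchmarks: positive control minus NADH, DMSO neutral control.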
# WT yeast gro inh – growth inhibition of WT yeast, mitochondrial fusion screen; mitochondrial fusion phenotypic screen, WT strain; inhibition, % at 10 µM; actives 2.1% (n = 190,000); in the data active = inhibition above about 58%; tested in S. cerevisiae
# G6PDH CS – inhibits Leuconostoc G6PDH, flagging false hits in G6PDH-based assays; actives 0.12% (n = 200,000); Purified L. mesenteroides G6PDH, diaphorase/resazurin coupled fluorescence, 45 min; AID 1020; inhibition, % at 5 µM
# L major viab – inhibitors of Leishmania major promastigote growth; Leishmania major promastigotes, resazurin fluorescence viability; inhibition, % at 10 µM; actives 9% (n = 200,000); AID 1063;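 note: promastigotes grown with compound for 44 hours at 28 °C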
# L major 1uM – inhibitors of Leishmania major promastigote growth, repeat at 1 uM | shares compounds with L major viab | L. major promastigote growth, resazurin fluorescence, 48 h | inhibition, % at 1 µM | actives 13% (n = 1,100);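 active = inhibition above about 50% in both repeat tests, limit read from the data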
# Starred values were filed as active, the others as inactive; · = no result shown. Compounds with a hit are over-represented: about 11% of the library has one in this group of screens. Cut-off read from the data, not from the text of the source, unless noted: active = inhibition above about 50%; inactive = the rest.
SMILES,Diaph act CS,Diaphorase inh,WT yeast gro inh,G6PDH CS,L major viab,L major 1uM
COc1ccc(C(=O)NC(=S)Nc2ccccc2N2CCOCC2)cc1[N+](=O)[O-],0.7,28,-2,-4,-6,·
CS(=O)(=O)N(CC(=O)Nc1ccc(S(=O)(=O)N2CCCC2)cc1)c1ccccc1,0.8,15,-2,13,7,·
Cn1cccc1/C=C1/SC(=S)N(CC(=O)O)C1=O,1,-3,-20,9,-11,·
CCN(CC)C(=O)C1CCCN(Cc2cccc(F)c2)C1 (centres undefined),0.6,40,2,1,-2,·
Cc1ccccc1CSc1nc(C(C)(C)C)cc(=O)[nH]1,0.9,5,2,2,0,·
O=C(COC(=O)c1cccc(NS(=O)(=O)/C=C/c2ccccc2)c1)Nc1ccccc1OC(F)F,0.8,20,-10,0,-6,·
O=C(NCCCN1CCOCC1)c1c(F)cccc1F,0.9,14,4,7,-4,·
COc1ccc(C(=O)Oc2ccc3oc(=O)sc3c2)cc1,0.8,16,12,-1,-7,·
CC(C)Cn1nc(NC(=O)C(C)(C)C)c2cc3ccccc3nc21,0.7,31,0,7,20,·
Cc1cc(C(F)(F)F)nn1CC(=O)Nc1ccc(Br)c2cccnc12,0.8,19,-2,11,96*,-14
CCOc1ccc2cc(C#N)c(SCC(=O)N3CCOCC3)nc2c1,0.8,17,3,0,18,·
Cc1c(CCOC(=O)CC23CC4CC(CC(C4)C2)C3)sc[n+]1CC(=O)c1ccccc1,1.2,-20,3,0,91*,23
O=C(OCc1ccccc1)N1CCOCCOCCN(C(=O)OCc2ccccc2)CCOCCOCC1,1,-1,7,13,61*,-4
Clc1ccc(Nc2ccc(-n3ccnc3)nn2)cc1Cl,0.9,8,-8,2,51*,-3
COc1ccc(-c2cc(Nc3ccccc3NC(=O)C(F)(F)F)n(CCC#N)n2)cc1,1.1,-6,-15,-7,63*,-14
O=C(Cc1ccccc1)Nc1ccc2oc(=O)ccc2c1,0.9,8,9,10,-9,·
Cc1ccc(NC(=O)c2ccc(Br)o2)cc1S(=O)(=O)N(C)C,1,0,-8,7,60*,-3
S=c1[nH]cnc2scc(-c3ccc(Br)cc3)c12,0.7,30,-3,0,-1,·
CC(C)NC(=O)c1cc2cc([N+](=O)[O-])ccc2s1,0.9,5,4,-2,-3,·
COc1ccc(OC)c(C(=O)/C=C/c2ccccc2C(F)(F)F)c1,0.9,14,5,7,75*,-9
C=CCS(=O)(=O)c1nc2ccccc2s1,1.2,-16,-8,11,101*,10
Cc1ccc(OCCCCn2ccnc2)c(Cl)c1,1,3,10,1,98*,74*
O=C(CCC(=O)OCC(=O)c1cccc([N+](=O)[O-])c1)Nc1ccccc1Cl,1,2,-12,2,-9,·
C=CCOc1nc(N2CCCC2)nc(N2CCCC2)n1,0.8,22,24,-3,96*,-9
Cc1sc2nc(-c3ccncc3)[nH]c(=O)c2c1-c1ccccc1,1,2,-7,-6,-1,·
SMILES,Diaph act CS,Diaphorase inh,WT yeast gro inh,G6PDH CS,L major viab,L major 1uM
O=C(c1cnc2n(c1=O)CCS2)N1CCN(c2ccc([N+](=O)[O-])cc2)CC1,0.8,16,7,-7,-6,·
Nc1ccc(-c2nc3ccc(-c4nc5ccccc5o4)cc3[nH]2)cc1,1,1,17,4,76*,-27
CCCCc1c(C)nn(-c2nnc3c4ccccc4n(C)c3n2)c1C,0.9,10,48,9,87*,-28
O=[N+]([O-])c1cc(Cl)ccc1N1CCN(c2cccc(C(F)(F)F)c2)CC1,0.9,15,29,-20,-4,·
CCCCCCCCn1c(=O)c(C(=O)OCC)c(O)c2ccccc21,1,-1,32,-3,-7,·
CN(C(=O)c1ccc2c(c1)SC1=NS(=O)(=O)CCN12)C(c1ccccc1)c1ccccc1,0.9,7,-9,3,75*,-17
COc1ccc2c(c1)OCC1=C2CCC2(C)C(=O)CC=C12 (centres undefined),0.6,38,-6,-8,52*,23
CCC(CC)c1nnc(NC(=O)c2cc(-c3ccccc3)nc3ccccc23)s1,0.8,18,9,-19,-5,·
CC1CN(CCOc2ccccc2-c2ccccc2)CC(C)O1 (centres undefined),0.9,11,-21,-1,7,·
O=C1CC(Cc2ccccc2)C(=O)N1CCCn1ccnc1 (centres undefined),0.8,24,14,-3,99*,-5
Cn1c(=S)n(C)c2ccccc21,1,-2,2,8,-4,·
O=C(NC1CC1)c1cccc(Nc2ccc(-c3ccc4c(c3)OCCO4)nn2)c1,0.8,24,-10,-21,50*,-15
COc1ccc(C(=O)CSc2nnnn2Cc2ccccc2)cc1,1,4,-2,1,-8,·
O=C(CN1CCN(Cc2ccccc2)CC1)c1ccc(Br)cc1,0.9,6,5,1,82*,9
Nc1nc(CSc2ccccc2)nc(N2CCCCC2)n1,0.9,12,12,8,0,·
CC1CCCC(C)N1C(=O)c1cccc2c1-c1ccccc1/C2=N/O (centres undefined),0.7,33,15,-6,35,·
O=S(=O)(c1ccc(Cl)nc1)N1CCN(Cc2ccc3c(c2)OCO3)CC1,0.9,10,·,5,43,·
CN(C)S(=O)(=O)c1cccc(-c2cn3cc(Cl)ccc3n2)c1,0.9,9,10,5,99*,-9
CCc1ccc(/C=C2\CN(CC)Cc3c2nc2ccccc2c3C(=O)O)cc1,1,1,-13,6,54*,-19
COc1ccc(C2NCCn3cccc32)cc1 (centres undefined),1.1,-7,-15,5,96*,-20
CCOc1ccccc1N(C(=O)Nc1cccc(Cl)c1)C1=NC(C)CS1 (centres undefined),0.8,15,19,6,81*,7
